Each structure is given as a SMILES string. Activity calls are given as the source filed them. The calls are words filed in the database; no cut-off is given here.

This note sets out measurements from ChEMBL document CHEMBL1629448, “Identification and synthesis of novel inhibitors of acetyl-CoA carboxylase with in vitro and in vivo efficacy on fat oxidation” (J Med Chem, 2010).

Data set [1] in a line: Tmax in Wistar rat plasma at 10 mg/kg, po. The data set is classed as ADME, organism-based. Further details: dose 10 mg/kg, route oral. The method, boiled down: (§1)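 Female Wistar rats given a single oral dose of 10 mg/kg in 10% DMSO. Plasma and liver sampled at eight time points over 24 h, three animals killed per time point. Drug levels measured by LC-MS/MS with an internal standard. […] Values are means ± SD (n = 3).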

In data set [2] the target is T1, Peroxisome proliferator-activated receptor gamma (Homo sapiens) (UniProt P37231).
T1 sequence (whole entry): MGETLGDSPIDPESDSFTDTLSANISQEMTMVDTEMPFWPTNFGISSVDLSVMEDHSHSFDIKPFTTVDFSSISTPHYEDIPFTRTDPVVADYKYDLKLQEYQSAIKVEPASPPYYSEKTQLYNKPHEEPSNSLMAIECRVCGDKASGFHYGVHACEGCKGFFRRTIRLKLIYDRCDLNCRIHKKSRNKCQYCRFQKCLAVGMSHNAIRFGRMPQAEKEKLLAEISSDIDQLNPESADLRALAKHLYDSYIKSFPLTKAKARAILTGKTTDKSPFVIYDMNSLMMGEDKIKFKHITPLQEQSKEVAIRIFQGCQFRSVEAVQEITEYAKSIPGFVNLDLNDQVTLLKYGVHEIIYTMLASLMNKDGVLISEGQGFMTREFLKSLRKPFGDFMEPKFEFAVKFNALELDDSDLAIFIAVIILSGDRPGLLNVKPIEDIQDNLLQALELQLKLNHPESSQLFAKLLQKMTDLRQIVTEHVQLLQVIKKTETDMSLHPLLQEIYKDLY
Kind of data set: Inhibition of PPARgamma.

Data set [3] can be described thus: Drug concentration in Wistar rat liver at 10 mg/kg, po measured 6 hrs post dose. The class given is ADME, organism-based. As to conditions: read-out: Drug uptake. Further details: dose 10 mg/kg, route oral. An outline of the steps:
as §1

Data set [4] can be described thus: AUC (0 to infinity) in Wistar rat liver at 10 mg/kg, po. Further details: time infinity, dose 10 mg/kg, route oral. The data set is classed as ADME, organism-based. An outline of the steps: as §1
The nature of data set [5]: AUC (0 to infinity) in Wistar rat plasma at 3 mg/kg, iv. The class given is ADME, organism-based. Further details: dose 3 mg/kg, route intravenous, time infinity. An outline of the steps: (§2)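 Wistar rats given an intravenous bolus of 3 mg/kg in 5% solutol solution. Plasma sampled at eight time points over 24 h. Drug quantified by LC-MS/MS against an internal standard. C0h is the concentration immediately after dosing; AUC0-inf, clearance, t1/2 and Vdss were also derived.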

Data set [6] is described as follows: Half life in Wistar rat plasma at 10 mg/kg, po. The data set is classed as ADME, organism-based. Further details: dose 10 mg/kg, route oral. The method, boiled down: as §1
The target of data set [7] is T2, Peroxisome proliferator-activated receptor alpha (Homo sapiens) (UniProt Q07869).
T2 sequence (whole entry): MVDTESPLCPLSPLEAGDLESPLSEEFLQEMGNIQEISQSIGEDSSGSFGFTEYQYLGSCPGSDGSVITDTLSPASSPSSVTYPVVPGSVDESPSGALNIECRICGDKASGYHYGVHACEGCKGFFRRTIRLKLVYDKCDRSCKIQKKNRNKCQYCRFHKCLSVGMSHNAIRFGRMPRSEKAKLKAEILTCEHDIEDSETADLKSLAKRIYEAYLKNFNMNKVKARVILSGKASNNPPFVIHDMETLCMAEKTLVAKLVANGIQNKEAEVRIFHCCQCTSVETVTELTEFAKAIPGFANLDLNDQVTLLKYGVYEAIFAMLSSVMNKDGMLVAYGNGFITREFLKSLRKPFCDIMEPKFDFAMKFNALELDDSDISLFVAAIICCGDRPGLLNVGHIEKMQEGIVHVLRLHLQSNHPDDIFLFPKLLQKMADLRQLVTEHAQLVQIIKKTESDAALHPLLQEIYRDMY
The data set can be described thus: Inhibition of PPARalpha.

Data set [8] can be described thus: AUC (0 to infinity) in Wistar rat plasma at 10 mg/kg, po. Further details: time infinity, dose 10 mg/kg, route oral. The class given is ADME, organism-based. An outline of the steps: as §1
A short description of data set [9]: Volume of distribution at steady state in Wistar rat plasma at 3 mg/kg, iv. The class given is ADME, organism-based. Further details: dose 3 mg/kg, route intravenous. The method, boiled down: as §2

Consider `CC(=O)N[C@@H](C)CCc1ccc(Oc2ccc(OC(C)C)nc2)cc1`, for which the Tmax – broadly, the time at which the peak concentration occurs – in [1] worked out at 2 h. Besides, the inhibition entry in data set [2] and in [7] was “inactive” each time. For the same molecule, the concentration at 6 h in data set [3] was found to be 7.59 µM. Further, the area under the curve AUC(0-inf) (commonly total exposure, with the tail of the curve extrapolated) in [4] was determined as 120 µM·h; in data set [5], 5.6 µM·h; in data set [8], 19 µM·h. In data set [6], the half-life (in general, the time in which the quantity being followed falls by half) is 1.8 h. Moreover, the volume of distribution (Vd) (commonly the apparent volume that relates the amount in the body to the concentration in plasma or blood) in data set [9] amounted to 2.6 L/kg.
